Among the data in ChEMBL document CHEMBL1128341, “(+)-cis-4,5,7a,8,9,10,11,11a-octahydro-7H-10-methylindolo[1,7- bc][2,6]-naphthyridine: a 5-HT2C/2B receptor antagonist with low 5-HT2A receptor affinity” (1995) are pKD and Inhibition values, retold here.

In general, pKD refers to the KD on a negative log10 scale, so that one unit is a factor of ten.

The target in assay [1] is T1, Alpha-2A adrenergic receptor (Bos taurus) (UniProt Q28838).
T1 sequence (whole entry): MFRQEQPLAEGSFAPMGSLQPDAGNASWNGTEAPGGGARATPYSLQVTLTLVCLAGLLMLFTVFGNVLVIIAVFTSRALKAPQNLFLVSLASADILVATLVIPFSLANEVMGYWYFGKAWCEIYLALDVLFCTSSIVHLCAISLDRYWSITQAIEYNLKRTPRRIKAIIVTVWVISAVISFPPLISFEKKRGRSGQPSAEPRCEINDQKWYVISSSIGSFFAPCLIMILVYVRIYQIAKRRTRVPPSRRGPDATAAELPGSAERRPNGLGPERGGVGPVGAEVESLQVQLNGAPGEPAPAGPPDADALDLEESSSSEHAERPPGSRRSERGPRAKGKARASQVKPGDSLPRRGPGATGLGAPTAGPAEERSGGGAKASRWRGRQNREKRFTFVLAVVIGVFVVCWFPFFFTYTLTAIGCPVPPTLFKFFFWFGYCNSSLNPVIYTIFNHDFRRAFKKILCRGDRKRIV

Assay [2] has as its target T2, 5-hydroxytryptamine receptor 1A (Homo sapiens) (UniProt P08908).
T2 sequence (whole entry): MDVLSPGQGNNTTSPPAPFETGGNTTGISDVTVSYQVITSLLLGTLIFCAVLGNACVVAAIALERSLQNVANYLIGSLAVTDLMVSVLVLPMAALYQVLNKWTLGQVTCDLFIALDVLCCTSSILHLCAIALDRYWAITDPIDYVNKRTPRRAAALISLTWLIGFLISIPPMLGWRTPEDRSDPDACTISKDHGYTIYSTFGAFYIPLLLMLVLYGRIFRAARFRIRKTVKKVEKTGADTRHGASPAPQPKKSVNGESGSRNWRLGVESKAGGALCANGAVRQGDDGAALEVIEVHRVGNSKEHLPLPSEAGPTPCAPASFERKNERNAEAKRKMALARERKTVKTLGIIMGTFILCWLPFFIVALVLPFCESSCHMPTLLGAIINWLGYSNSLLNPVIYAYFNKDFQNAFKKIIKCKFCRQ
To be noted: Sus scrofa; Frontal cortex; Membrane.

The target of assay [3] is D(1A) dopamine receptor (Bos taurus) (UniProt Q95136). The conditions noted are these: Striatum.
In assay [4] the target is Serotonin 3 receptor (5HT3) (Mus musculus) (UniProt Q9JHJ5+P23979). To be noted: Cortex.
For assay [5], the target named is D(2) dopamine receptor (Bos taurus) (UniProt P20288). To be noted: Striatum.
Assay [6] concerns the target T3, 5-hydroxytryptamine receptor 2C (Homo sapiens) (UniProt P28335).
T3 sequence (whole entry): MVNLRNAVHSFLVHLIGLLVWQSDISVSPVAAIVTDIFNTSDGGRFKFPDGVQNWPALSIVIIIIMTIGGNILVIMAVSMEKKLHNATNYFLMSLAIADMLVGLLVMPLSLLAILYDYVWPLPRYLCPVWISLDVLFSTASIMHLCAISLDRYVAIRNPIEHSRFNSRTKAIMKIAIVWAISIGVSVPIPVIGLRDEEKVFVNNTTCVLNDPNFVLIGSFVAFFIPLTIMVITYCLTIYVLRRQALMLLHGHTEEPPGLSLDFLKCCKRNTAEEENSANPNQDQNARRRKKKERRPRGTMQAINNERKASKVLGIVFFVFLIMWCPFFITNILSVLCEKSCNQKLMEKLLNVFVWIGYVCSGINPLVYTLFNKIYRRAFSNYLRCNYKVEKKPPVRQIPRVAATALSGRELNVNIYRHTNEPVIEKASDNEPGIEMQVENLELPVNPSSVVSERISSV

In assay [7] the target is T4, Alpha-1A adrenergic receptor (Bos taurus) (UniProt P18130).
T4 sequence (whole entry): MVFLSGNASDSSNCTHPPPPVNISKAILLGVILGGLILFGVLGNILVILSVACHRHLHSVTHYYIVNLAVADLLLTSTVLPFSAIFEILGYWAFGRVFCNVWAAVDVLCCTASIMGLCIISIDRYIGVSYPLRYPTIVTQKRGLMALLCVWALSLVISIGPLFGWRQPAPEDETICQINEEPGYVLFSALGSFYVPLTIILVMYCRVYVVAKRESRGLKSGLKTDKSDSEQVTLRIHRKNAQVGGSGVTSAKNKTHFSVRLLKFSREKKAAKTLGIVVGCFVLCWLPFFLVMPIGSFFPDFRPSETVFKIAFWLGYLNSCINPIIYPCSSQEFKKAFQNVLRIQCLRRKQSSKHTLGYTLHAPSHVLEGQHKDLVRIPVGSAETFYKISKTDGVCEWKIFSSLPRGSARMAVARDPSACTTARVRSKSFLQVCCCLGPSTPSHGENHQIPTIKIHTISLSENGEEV

Assay [8] has as its target 5-hydroxytryptamine receptor 1B (Rattus norvegicus) (UniProt P28564).
Assay [9] concerns the target 5-hydroxytryptamine receptor 2A (Rattus norvegicus) (UniProt P14842). The conditions noted are these: N1E-115.
Assay [10] relates to Rattus norvegicus. Nature of the assay: Inhibition of ACTH response to MK-212 by the compound (1 mg/Kg) in rats with solvent. In kind it is functional. The gist of the method: (§1)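 Male Sprague-Dawley rats (200–250 g) received compound (0, 0.1 or 1 mg/kg sc) 20 min before MK-212 sc or solvent. Rats were decapitated 30 min after MK-212, and trunk blood plasma was taken. Rat ACTH was measured by radioimmunoassay (ng/mL), as means ± SEM of eight experiments.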

The test system of assay [11] is Rattus norvegicus. Description: Inhibition of ACTH response to MK-212 by the compound (1 mg/Kg) in rats. The format is functional. The gist of the method: as §1
In assay [12] the test system is Rattus norvegicus. Nature of the assay: Inhibition of ACTH response to MK-212 by the compound (0.1 mg/Kg) in rats. In kind it is functional. The gist of the method:
as §1

D(1A) dopamine receptor (Bos taurus), sequence (Q95136 whole entry): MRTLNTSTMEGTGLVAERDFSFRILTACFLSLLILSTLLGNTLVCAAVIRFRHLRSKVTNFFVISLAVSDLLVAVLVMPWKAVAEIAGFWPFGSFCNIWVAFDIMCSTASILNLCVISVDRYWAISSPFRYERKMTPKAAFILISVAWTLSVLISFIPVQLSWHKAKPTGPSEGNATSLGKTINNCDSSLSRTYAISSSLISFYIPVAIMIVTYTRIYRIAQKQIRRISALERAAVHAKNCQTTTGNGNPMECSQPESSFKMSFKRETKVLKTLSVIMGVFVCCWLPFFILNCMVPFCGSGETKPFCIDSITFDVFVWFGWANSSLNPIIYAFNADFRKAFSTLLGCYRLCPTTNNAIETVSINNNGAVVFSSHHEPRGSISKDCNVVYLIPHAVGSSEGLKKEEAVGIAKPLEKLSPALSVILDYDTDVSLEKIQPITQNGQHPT
D(2) dopamine receptor (Bos taurus), sequence (P20288 whole entry): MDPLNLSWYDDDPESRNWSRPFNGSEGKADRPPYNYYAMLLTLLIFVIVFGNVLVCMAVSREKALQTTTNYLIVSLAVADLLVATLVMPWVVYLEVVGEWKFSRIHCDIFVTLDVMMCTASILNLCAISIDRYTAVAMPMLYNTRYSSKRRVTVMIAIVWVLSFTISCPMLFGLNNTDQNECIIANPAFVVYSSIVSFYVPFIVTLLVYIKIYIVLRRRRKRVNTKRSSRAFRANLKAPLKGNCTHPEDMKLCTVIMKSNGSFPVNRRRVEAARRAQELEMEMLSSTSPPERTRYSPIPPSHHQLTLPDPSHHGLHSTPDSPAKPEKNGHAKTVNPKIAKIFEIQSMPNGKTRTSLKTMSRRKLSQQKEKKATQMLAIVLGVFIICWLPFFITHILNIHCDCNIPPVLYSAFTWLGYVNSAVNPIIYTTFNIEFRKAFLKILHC
Serotonin 3 receptor (5HT3) (Mus musculus), sequence (P23979 whole entry, looked up): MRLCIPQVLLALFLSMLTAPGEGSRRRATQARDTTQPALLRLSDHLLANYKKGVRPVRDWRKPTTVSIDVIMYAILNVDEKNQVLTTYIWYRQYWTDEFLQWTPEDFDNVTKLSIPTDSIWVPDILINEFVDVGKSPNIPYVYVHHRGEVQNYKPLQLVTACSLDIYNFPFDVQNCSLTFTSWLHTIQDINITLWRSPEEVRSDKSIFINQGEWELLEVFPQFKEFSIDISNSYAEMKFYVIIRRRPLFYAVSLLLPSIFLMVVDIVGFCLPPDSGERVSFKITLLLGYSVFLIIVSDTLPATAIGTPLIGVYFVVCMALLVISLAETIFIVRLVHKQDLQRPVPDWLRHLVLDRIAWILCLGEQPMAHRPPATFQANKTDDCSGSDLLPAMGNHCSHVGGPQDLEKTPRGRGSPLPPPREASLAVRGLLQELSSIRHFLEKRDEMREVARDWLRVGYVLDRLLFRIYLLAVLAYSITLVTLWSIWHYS
Serotonin 3 receptor (5HT3) (Mus musculus), sequence (Q9JHJ5 whole entry, looked up): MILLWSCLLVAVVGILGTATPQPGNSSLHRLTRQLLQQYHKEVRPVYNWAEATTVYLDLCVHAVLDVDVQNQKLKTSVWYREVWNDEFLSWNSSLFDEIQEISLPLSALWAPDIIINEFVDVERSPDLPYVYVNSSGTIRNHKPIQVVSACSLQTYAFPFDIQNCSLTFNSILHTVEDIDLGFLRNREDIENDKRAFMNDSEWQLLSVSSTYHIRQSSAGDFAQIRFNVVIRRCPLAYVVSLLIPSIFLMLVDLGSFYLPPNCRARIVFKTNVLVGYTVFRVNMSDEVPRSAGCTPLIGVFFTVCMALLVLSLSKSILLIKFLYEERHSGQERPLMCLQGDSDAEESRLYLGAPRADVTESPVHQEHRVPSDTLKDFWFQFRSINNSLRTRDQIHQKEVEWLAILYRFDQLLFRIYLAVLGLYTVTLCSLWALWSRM
5-hydroxytryptamine receptor 2A (Rattus norvegicus), sequence (P14842 whole entry): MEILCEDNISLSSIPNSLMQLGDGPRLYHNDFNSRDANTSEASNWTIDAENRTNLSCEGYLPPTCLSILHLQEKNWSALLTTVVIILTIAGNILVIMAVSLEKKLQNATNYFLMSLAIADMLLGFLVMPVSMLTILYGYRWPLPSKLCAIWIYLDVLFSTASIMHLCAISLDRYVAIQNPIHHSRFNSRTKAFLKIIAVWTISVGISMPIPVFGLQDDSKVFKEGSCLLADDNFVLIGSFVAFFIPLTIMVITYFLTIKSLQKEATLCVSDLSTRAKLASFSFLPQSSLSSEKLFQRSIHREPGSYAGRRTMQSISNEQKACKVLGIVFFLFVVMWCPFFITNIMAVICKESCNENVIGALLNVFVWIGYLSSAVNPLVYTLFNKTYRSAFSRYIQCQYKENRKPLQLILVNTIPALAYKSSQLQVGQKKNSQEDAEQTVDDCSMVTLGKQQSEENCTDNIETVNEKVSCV
5-hydroxytryptamine receptor 1B (Rattus norvegicus), sequence (P28564 whole entry): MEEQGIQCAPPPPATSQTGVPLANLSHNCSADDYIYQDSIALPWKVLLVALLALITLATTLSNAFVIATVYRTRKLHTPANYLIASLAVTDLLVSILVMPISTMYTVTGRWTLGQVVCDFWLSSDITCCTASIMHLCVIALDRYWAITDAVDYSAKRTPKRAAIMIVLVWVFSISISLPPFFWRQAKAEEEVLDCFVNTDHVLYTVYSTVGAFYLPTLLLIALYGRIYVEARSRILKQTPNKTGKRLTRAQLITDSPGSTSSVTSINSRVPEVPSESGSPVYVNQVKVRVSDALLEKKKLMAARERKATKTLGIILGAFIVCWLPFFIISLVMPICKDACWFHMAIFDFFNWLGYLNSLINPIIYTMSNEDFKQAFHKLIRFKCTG

Regarding `CN1CC[C@@H]2CN3CCc4cccc(c43)[C@@H]2C1` (stereo in doubt; 8) [listing 1 of 2 here], the negative-log KD (pKD) in assay [1] was 6.5; in [2], 6.1; in [3], < 5; in [4], 4.7; in assay [5], < 5; in assay [6], 7.8. For the same molecule, the pKD in [7] is 5.6; in assay [8], 4.6; in assay [9], 6.2.

Consider `Cc1nc2sccn2c(=O)c1CCN1CCC(=C(c2ccc(F)cc2)c2ccc(F)cc2)CC1` [RITANSERIN], for which the Inhibition in assay [10] stood at 37.2 ng/mL; in [11], 95.4 ng/mL; in assay [12] it was 204.3 ng/mL.

Turning to `CN1CC[C@@H]2CN3CCc4cccc(c43)[C@@H]2C1` (stereo in doubt; 8) [listing 2 of 2 here], the Inhibition in assay [10] is 38.5 ng/mL; in [11], 95.1 ng/mL; in [12] it was 165.8 ng/mL.

As to `CN1CC[C@@H]2CN3CCc4cccc(c43)[C@@H]2C1` (stereo in doubt; 9), the pKD in assay [1] was 6; in assay [2], < 5; in assay [3] it was < 5; in [5], < 5; in assay [7], 6.
